Compound activity from PubChem.
IDH1 R132H inh – IDH1 R132H (human) inhibition. AID 624101. hit rate 0.18% among 70,000. inhibition, % at 10 µM. O75874. IDH1 R132H reductase, diaphorase/resazurin fluorescence, 60 min; in the data active = inhibition above about 34%;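 also: 0% = DMSO and 100% = no enzyme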
Target sequence (O75874 whole entry R132H): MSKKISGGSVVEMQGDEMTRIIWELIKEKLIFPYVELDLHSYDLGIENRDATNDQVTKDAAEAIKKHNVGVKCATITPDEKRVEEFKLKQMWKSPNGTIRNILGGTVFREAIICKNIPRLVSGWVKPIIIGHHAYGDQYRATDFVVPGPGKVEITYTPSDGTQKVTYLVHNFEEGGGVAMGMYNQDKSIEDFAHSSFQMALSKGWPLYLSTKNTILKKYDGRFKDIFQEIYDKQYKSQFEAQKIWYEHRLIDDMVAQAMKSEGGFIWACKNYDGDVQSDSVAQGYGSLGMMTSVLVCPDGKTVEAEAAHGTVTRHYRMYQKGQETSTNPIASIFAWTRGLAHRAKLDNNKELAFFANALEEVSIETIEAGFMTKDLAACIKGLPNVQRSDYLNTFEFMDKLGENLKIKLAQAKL
Pf Dd2 growth – blocks growth of Plasmodium falciparum Dd2 parasites; P. falciparum Dd2 growth, SYBR Green, 72 h; hits give low values; activity change, % at 10 µM; hit rate 2.3% among 94,000; AID 1159554; in the data active = activity change below about -80%
Tcruzi prolif – T. cruzi proliferation inhibition; T. cruzi beta-gal in NIH3T3, GalScreen luminescence, 90 h; hit rate 5.9% among 77,000; inhibition, % at 8.34 µM;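 active = mean inhibition above about 93%, with at least 55% of replicates each passing it, limit read from the data, passing the limit was not always enough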
KDM4C inh – blocks human GASC-1 (KDM4C) demethylase activity; hit rate 0.15% among 96,000; inhibition, % at 12.5 µM; AID 720574; Q9H3R0; GST-KDM4C 2-372, H3K9me3 peptide, LANCE TR-FRET;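 active = mean replicate inhibition above about 25%, with at least 55% of replicates also reaching it, limit read from the data, passing the limit was not always enough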
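material = GST-tagged GASC-1 (JMJD2C) catalytic fragment, aa 2-372 | amount = enzyme final amount 10 nM | medium = HEPES buffer, pH 7.5, plus ascorbate | also added = H3K9me3 peptide substrate, Fe(II), 2-oxoglutarate | dosing = single dose | times = 30 min demethylation and 1 h detection at room temperature | detection = LANCE TR-FRET | read-out basis = Fall in 671/618 emission ratio as inhibition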
* = called active by the depositor; x = not tested or not shown; ! = not confirmed by another sample. Compounds with a hit are over-represented: about 5.8% of the library has one in this group of screens.

SMILES	IDH1 R132H inh	Pf Dd2 growth	Tcruzi prolif	KDM4C inh
C[C@@H]1CN([C@H](C)CO)C(=O)c2cccc(NC(=O)CCCCCC(=O)Nc3ccccc3N)c2O[C@@H]1CN(C)Cc1ccc(C(F)(F)F)cc1	0	-92*	x	-1
COc1ccc(CN(C)C[C@@H]2Oc3c(NC(=O)c4ccc(-c5nccs5)cc4)cccc3C(=O)N([C@H](C)CO)C[C@H]2C)cc1	x	-84*	16	-1
O=C(Nc1ccc(Cl)cc1)c1ccccc1NS(=O)(=O)c1cccc2cccnc12	-1	x	x	x
C[C@@H]1CN([C@H](C)CO)S(=O)(=O)c2ccc(Br)cc2O[C@H]1CN(C)C(=O)Nc1ccc(F)cc1	x	14	12	0
COc1ccc(-c2ccc([C@@H]3[C@H]4CN(C(=O)c5ccc(F)cc5)CCCCN4[C@H]3CO)cc2)cc1	x	-21	71	1
Cc1ccc(S(=O)(=O)Nc2ccc3c(c2)C(=O)N([C@H](C)CO)C[C@@H](C)[C@@H](CN(C)C(=O)Nc2ccccc2)OCCCC[C@@H](C)O3)cc1	1	-83*	-60	-1
N#C[C@@H]1[C@@H](c2ccc(C#CC3CCCC3)cc2)[C@@H](CO)N1C(=O)c1cccc(F)c1	x	-39	x	-4
O=C(C1CCCC1)N1CC[C@@H]2[C@H](CO)Nc3ccc(C4=CCCCC4)cc3[C@@H]21	x	-83*	x	6
COc1ccccc1-n1nnnc1SCC(=O)Nc1ccccc1F	0	x	x	x
Cc1ccc(S(=O)(=O)N(C)C[C@@H]2OCCCC[C@H](C)Oc3ccc(NC(=O)Nc4ccc(F)cc4)cc3C(=O)N([C@@H](C)CO)C[C@@H]2C)cc1	-1	-83*	x	0
C[C@@H]1CN([C@H](C)CO)C(=O)c2cc(NC(=O)c3ccncc3)ccc2O[C@@H](C)CCCCO[C@H]1CN(C)Cc1ccc(Cl)c(Cl)c1	3	-86*	x	-1
COc1ccc2c3c([nH]c2c1)[C@H](CO)N(Cc1cc(F)ccc1F)CC31CCN(C(=O)C2CCC2)CC1	x	-88*	x	3
Cc1ccc(S(=O)(=O)N(C)C[C@@H]2OCCCC[C@H](C)Oc3ccc(NC(=O)Nc4ccc(C(F)(F)F)cc4)cc3C(=O)N([C@@H](C)CO)C[C@@H]2C)cc1	1	-85*	x	-1
O=C(CNCCO)Nc1sc2c(c1C(=O)Nc1ccc(Br)cc1)CCC2	1	x	x	x
COc1ccccc1C#Cc1ccc([C@@H]2[C@@H](CO)N(C(=O)C3CCCC3)[C@H]2C#N)cc1	x	-88*	x	1
C[C@@H]1CN([C@@H](C)CO)S(=O)(=O)c2ccc(C#CCN(C)C)cc2O[C@H]1CN(C)CC1CCCC1	-2	-83*	88	0
COc1ccc(S(=O)(=O)N(C)C[C@@H]2OCCCC[C@H](C)Oc3ccc(NS(=O)(=O)c4ccc(Cl)cc4)cc3C(=O)N([C@H](C)CO)C[C@@H]2C)cc1	2	-89*	x	-1
CC(Oc1ccc(C(=O)NC2CCCCC2)cc1)C(=O)Nc1ccccc1C(F)(F)F (centres undefined)	0	x	x	x
COc1ccc2c3c(n(C)c2c1)[C@H](CO)N(Cc1ccccc1)CC31CCN(S(=O)(=O)c2ccc(C)cc2)CC1	x	-84*	x	0
COc1ccc(-c2ccc3c(c2)O[C@H](CN(C)C(C)=O)[C@@H](C)CN([C@H](C)CO)S3(=O)=O)cc1	54*	14	53	56*
C[C@@H]1CN([C@@H](C)CO)C(=O)c2cccc(NC(=O)CCCCCC(=O)Nc3ccccc3N)c2O[C@@H]1CN(C)C(=O)NC1CCCCC1	0	-86*	x	0
COc1ccc(S(=O)(=O)Nc2ccc3c(c2)C(=O)N([C@@H](C)CO)C[C@H](C)[C@@H](CN(C)C(=O)Nc2ccccc2)OCCCC[C@H](C)O3)cc1	x	-51	10	1
C[C@@H]1CN([C@H](C)CO)S(=O)(=O)c2ccc(C3=CCCC3)cc2O[C@H]1CN(C)Cc1ccccc1	-4	-55	93	1
COc1ccc(N(CC(=O)Nc2c(C)cc(C)cc2C)S(C)(=O)=O)cc1Cl	0	x	x	x
COc1ccc2c3c(n(C)c2c1)[C@H](CO)N(Cc1cccc(F)c1)CC31CCN(C(=O)Cc2ccccc2)CC1	x	-83*	x	-1
SMILES	IDH1 R132H inh	Pf Dd2 growth	Tcruzi prolif	KDM4C inh
COc1ccc(NC(=O)COc2ccc(C(C)C)cc2Br)c([N+](=O)[O-])c1	0	x	x	x
COc1ccc2c3c(n(C)c2c1)[C@@H](CO)N(C(=O)c1ccc(F)cc1)CC31CCN(C(=O)c2ccc(F)cc2)CC1	x	-86*	x	0
O=C(c1cccc(F)c1)N1CCCCN2[C@H](C1)[C@@H](c1ccc(-c3cncnc3)cc1)[C@@H]2CO	x	20	22	4
COc1ccc(C#Cc2cnc3c(c2)C(=O)N([C@H](C)CO)C[C@H](C)[C@H](CN(C)S(=O)(=O)c2cccc(F)c2)O3)cc1OC	x	-87*	53	-4
COc1ccc2c3c([nH]c2c1)[C@@H](CO)N(Cc1cccc(F)c1)CC31CCN(Cc2ccccn2)CC1	x	-92*	x	0
C[C@H]1CN([C@@H](C)CO)C(=O)Cc2cc(NC(=O)Nc3ccc(C(F)(F)F)cc3)ccc2O[C@@H]1CN(C)C(=O)Nc1ccc2c(c1)OCO2	1	-93*	x	-4
C[C@@H]1CCCCO[C@H](CN(C)C(=O)Nc2ccc(C(F)(F)F)cc2)[C@@H](C)CN([C@@H](C)CO)C(=O)c2cc(NS(=O)(=O)c3ccc(Cl)cc3)ccc2O1	0	-84*	81	0
C[C@@H]1CN([C@@H](C)CO)C(=O)c2cc(NC(=O)Nc3ccc(F)cc3)ccc2O[C@@H](C)CCCCO[C@H]1CN(C)C(=O)c1ccccc1	-1	54	68	-1
Cc1ccc(S(=O)(=O)N(C)C[C@@H]2Oc3cc(C#Cc4ccncc4)ccc3S(=O)(=O)N([C@H](C)CO)C[C@@H]2C)cc1	-1	-70	62	-15
COc1ccccc1C#Cc1ccc([C@H]2[C@@H](C#N)N(C(=O)C3CCCC3)[C@@H]2CO)cc1	x	-87*	x	-2
C[C@@H]1CCCCO[C@H](CN(C)CC2CCCCC2)[C@@H](C)CN([C@H](C)CO)C(=O)c2cc(NC(=O)Cc3ccccc3)ccc2O1	x	-84*	44	3
O=C(Cn1cnc2scc(-c3ccccc3)c2c1=O)Nc1ccc(F)cc1	0	x	x	x
COC(=O)c1ccccc1NC(=O)c1cc(-c2ccccn2)nc2c(C)c(Cl)ccc12	0	x	x	x
C[C@H](CO)N1C[C@H](C)[C@@H](CN(C)C(=O)Nc2ccc(-c3ccccc3)cc2)OCc2ccccc2-c2c(n(C)c3ccccc23)C1=O	x	-94*	x	-2
C[C@H]1CN([C@@H](C)CO)C(=O)c2ccccc2-c2ccccc2CO[C@H]1CN(C)Cc1ccc(C(F)(F)F)cc1	x	-92*	x	-2
COc1ccc2c3c(n(C)c2c1)[C@H](CO)N(C(=O)Nc1ccc(F)cc1)CC31CN(C(=O)c2ccc3c(c2)OCO3)C1	x	-89*	x	-2
Cc1noc(C)c1S(=O)(=O)N(C)C[C@H]1OCc2ccccc2-c2c(n(C)c3ccccc23)C(=O)N([C@@H](C)CO)C[C@H]1C	-1	-89*	84	8
C[C@@H]1CCCCO[C@@H](CN(C)C(=O)Nc2ccc(F)cc2)[C@H](C)CN([C@@H](C)CO)C(=O)c2cc(NC(=O)c3ccccc3)ccc2O1	x	-40	57	-1
